Data taken from ChEMBL document CHEMBL4145471, “New 1,5 and 2,5-disubstituted tetrazoles-dependent activity towards surface barrier of Candida albicans” (Eur J Med Chem, 2018).
Activity calls are given as the source filed them. No cut-off for these calls is given here.

Tests used:
[1] = tested on: Candida albicans; experiment: Induction of necrosis in Candida albicans ATCC 90028 biofilms assessed as loss of cell membrane integrity at 16 ug/ml after 18 hrs by propidium iodide/acridine orange staining based confocal laser scanning microscopic analysis; assay type: functional, organism-based
How it was run: (§1)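 Caco-2-free model: the TR146 epithelial layer, 21 days post-seeding on filter inserts, was inoculated with 1.0–1.2×10^5/mL log-phase ATCC 90028 yeast. Biofilms were treated at 256, 16 or 0.0313 µg/mL for 18–48 h at 37°C in 5% CO2 and washed with PBS. Unfixed cells were stained with propidium iodide (5 µg/mL) and acridine orange, then imaged by confocal laser scanning microscopy.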

[2] = tested on: Candida albicans; experiment: Antifungal activity against Candida albicans ATCC 90028 infected in Galleria mellonella larvae assessed as increase in health score at 16 ug/ml treated for 60 mins post infection measured after 18 hrs; assay type: functional, organism-based
[3] = tested on: Candida albicans; experiment: Antifungal activity against Candida albicans ATCC 90028 after 72 hrs in presence of ergosterol by M27-A3 microdilution method; assay type: functional; conditions: ATCC 90028, 72 h
How it was run: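 Ergosterol-modified M27-A3 assay. Compounds at 512-1 µg/mL serially diluted in RPMI; the 10^3 CFU/mL inoculum is made in RPMI with ergosterol (dissolved in 10% DMSO/1% Tween 80, heated), giving 400 µg/mL ergosterol in the wells. Itraconazole and amphotericin B serve as controls. Plates at 35°C, read after 72 h. MIC is the lowest concentration without visible growth; triplicate on three days, geometric means.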

[4] = tested on: Candida albicans; experiment: Antifungal activity against Candida albicans ATCC 90028 infected in Galleria mellonella larvae assessed as survival at 16 ug/ml treated for 30 to 60 mins post infection; assay type: functional
How it was run: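 Larvae (195±17 mg, ethanol-disinfected) injected with 10 µL C. albicans suspension into last right proleg; single 10 µL dose (16 µg/mL in RPMI, diluted from 1600 µg/mL stock) into last left proleg 30 min or 1 h later. Controls: infected untreated and PBS-injected. Survival monitored every 24 h for 2 days; health index scored. At least three independent experiments.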

[5] = tested on: Candida albicans; experiment: Antifungal activity against Candida albicans ATCC 90028 infected in Galleria mellonella larvae assessed as increase in larvae health score at 16 ug/ml preincubated for 30 mins followed by fungal infection and measured after 18 to 48 hrs; assay type: functional, organism-based
How it was run: (§2)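 Larvae (195±17 mg, ethanol-disinfected) were injected with 10 µL C. albicans into the last right proleg. Compound at 16 µg/mL in RPMI (10 µL) went into the last left proleg 30 min or 1 h after infection, or 1 h or 30 min before it. A health index was scored from mobility, cocoon formation, melanization and survival, with monitoring every 24 h for 2 days. Controls were infected and PBS-injected larvae.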

[6] = tested on: Candida albicans; experiment: Induction of apoptosis in Candida albicans ATCC 90028 biofilms assessed as detection of DNA ladder at 256 ug/ml after 10 mins by […]; assay type: functional, organism-based
[7] = tested on: Candida albicans; experiment: Induction of early apoptosis in Candida albicans ATCC 90028 biofilms at 256 ug/ml after 18 hrs by propidium iodide/acridine orange staining based confocal laser scanning microscopic analysis; assay type: functional, organism-based; how it was run: as §1
[8] = tested on: Candida albicans; experiment: Antifungal activity against Candida albicans ATCC 90028 infected in Galleria mellonella larvae assessed as survival at 16 ug/ml treated for 30 to 60 mins post infection and measured after 48 hrs; assay type: functional, organism-based
How it was run: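 G. mellonella larvae (195±17 mg, ethanol-disinfected) were given 10 µL C. albicans suspension into the last right proleg. A single 10 µL dose at 16 µg/mL in RPMI (diluted from 1600 µg/mL stock) went into the last left proleg, either 30 min or 1 h after infection or 1 h or 30 min before it. Survival was checked every 24 h for 2 days. Untreated infected larvae and PBS-injected larvae served as controls; ≥3 independent experiments, mean±SEM.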

[9] = tested on: Candida albicans; experiment: Antifungal activity against Candida albicans ATCC 90028 infected in Galleria mellonella larvae assessed as increase in larvae health score at 16 ug/ml treated for 30 mins post infection and measured after 18 to 48 hrs; assay type: functional, organism-based; how it was run: as §2
[10] = tested on: Candida albicans; experiment: Antifungal activity against Candida albicans ATCC 90028 assessed as reduction in cell adherence to human Caco2 cells at 0.0313 ug/ml preincubated for 2 hrs followed by compound washout and resuspended in RPMI medium measured after 18 hrs by colony counting assay relative to control; assay type: functional; set-up: scale not given: the % may be the effect or the level left
How it was run: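 Yeasts grown 18 h in YEPD at 30°C, then exposed at 10^4/mL to compound in RPMI for 2 h at 35°C with shaking. Washed twice in PBS, resuspended in RPMI and added to Caco-2 monolayers (18 h culture in EMEM/10% FCS) for 2 h at 37°C, 5% CO2. Non-adherent cells rinsed off, Caco-2 lysed with water, and adherent yeasts counted as colonies on Sabouraud agar after 18 h at 30°C. Expressed as % of cells added versus untreated; three experiments.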

[11] = tested on: Candida albicans; experiment: Induction of late apoptosis in Candida albicans ATCC 90028 biofilms assessed as formation of condense chromatin at 16 ug/ml after 18 hrs by propidium iodide/acridine orange staining based confocal laser scanning microscopic analysis; assay type: functional, organism-based; how it was run: as §1
[12] = tested on: Candida albicans; experiment: Ratio of MIC for Candida albicans ATCC 90028 in absence of ergosterol to MIC for Candida albicans ATCC 90028 in presence of ergosterol; assay type: functional
How it was run: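 MICs per modified M27-A3 in RPMI with or without ergosterol (final 400 µg/mL, dissolved in 10% DMSO/1% Tween 80 with heating). Inoculum 10³ CFU/mL; tetrazoles and itraconazole tested at 512–1 µg/mL, amphotericin B at 125–0.24 µg/mL. Plates were incubated at 35°C and read at 72 h; MIC was the lowest concentration with no visible growth. Run in triplicate on three days, geometric means.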

Row | SMILES | Activity [1] | Activity [2] | MIC [3] [µg/mL] | Survival [4] | Activity [5] | Activity [6] | Activity [7] | Activity [8] | Activity [9] | Activity [10] [%] | Activity [11] | Ratio [12]
1 | CCOC(=O)CCn1nnc(-c2ccccc2)n1 | Active | Active | 64 | <=18 hr | Active | inactive | Active | inactive | Active | 63.41 | Active | 
2 | ClCCCn1nnnc1-c1ccccc1Cl |  |  |  |  |  |  |  |  |  |  |  | 2
